Results reported in ChEMBL document CHEMBL1149123, “Antineoplastic agents. 499. Synthesis of hystatin 2 and related 1H-benzo[de][1,6]-naphthyridinium salts from aaptamine” (J Med Chem, 2004).
Activity calls are given as the source filed them. The calls are words filed in the database; no cut-off is given here.

Tests used:
NCI-H460 = test: Inhibition of lung NCI-H460 cell proliferation; type: functional; settings: Homo sapiens, read-out: ED50 (the source's name)
[1] = molecular target: Protein kinase C alpha type (Homo sapiens) (UniProt P17252); test: Inhibition of PKC alpha at […]; settings: concentration not given here
Outline: (§1)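 PKC alpha ligand binding, measured as inhibition of [20-³H]phorbol 12,13-dibutyrate binding at a single compound concentration of […]. Triplicate measurements in single or triplicate experiments, depending on compound. Reported as percent inhibition, mean ± SEM.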

Micrococcus luteus [2] = test: Antimicrobial activity against Micrococcus luteus; type: functional
MCF7 = test: Inhibition of breast MCF-7 cell proliferation; type: functional; settings: Homo sapiens, read-out: ED50 (the source's name)
[3] = system: Stenotrophomonas maltophilia; test: Antimicrobial activity against Stenotrophomonas maltophilia; No inhibition at 64 ug/mL; type: functional, organism-based
DU-145 = test: Inhibition of prostate DU-145 cell proliferation; type: functional; settings: Homo sapiens, read-out: ED50 (the source's name)
Enterococcus faecalis = test: Antimicrobial activity against Enterococcus faecali; No inhibition at 64 ug/mL; type: functional
SF-268 = test: Inhibition of CNS SF-268 cell proliferation; type: functional; settings: Homo sapiens, read-out: ED50 (the source's name)
P388 = test: Inhibition of murine leukemia P388 cell proliferation; type: functional; settings: Mus musculus, read-out: ED50 (the source's name)
Cryptococcus neoformans = test: Antimicrobial activity against Cryptococcus neoformans; No inhibition at 64 ug/mL; type: functional, organism-based
Streptococcus pneumoniae [4] = test: Antimicrobial activity against Streptococcus pneumoniae; type: functional
Enterobacter cloacae = test: Antimicrobial activity against Enterobacter cloacae; No inhibition at 64 ug/mL; type: functional, organism-based
Escherichia coli = test: Antimicrobial activity against Escherichia coli; No inhibition at 64 ug/mL; type: functional
Neisseria gonorrhoeae [5] = test: Antimicrobial activity against Neisseria gonorrhoeae; type: functional
[6] = molecular target: Protein kinase C alpha type (Homo sapiens) (UniProt P17252); test: Displacement of [20-3H]-phorbol 12,13-dibutyrate from protein kinase C alpha at […]; settings: concentration not given here; outline: as §1
KM-20L2 = test: Inhibition of colon KM20L2 cell proliferation; type: functional; settings: Homo sapiens, read-out: ED50 (the source's name)
BXPC-3 = test: Inhibition of pancreatic BXPC-3 cell proliferation; type: functional; settings: Homo sapiens, read-out: ED50 (the source's name)
Staphylococcus aureus = test: Antimicrobial activity against Staphylococcus aureus; No inhibition at 64 ug/mL; type: functional, organism-based
Candida albicans = test: Antimicrobial activity against Candida albicans; No inhibition at 64 ug/mL; type: functional, organism-based
Neisseria gonorrhoeae [7] = test: Antimicrobial activity against Neisseria gonorrhoeae; No inhibition at 64 ug/mL; type: functional
Micrococcus luteus [8] = test: Antimicrobial activity against Micrococcus luteus; 8-16; type: functional
Streptococcus pneumoniae [9] = test: Antimicrobial activity against Streptococcus pneumoniae; No inhibition at 64 ug/mL; type: functional
Micrococcus luteus [10] = test: Antimicrobial activity against Micrococcus luteus; No inhibition at 64 ug/mL; type: functional, organism-based
[11] = system: Mycobacterium tuberculosis; test: Antimicrobial activity against Mycobacterium tuberculosis at 6.25 ug/mL; type: functional
[12] = molecular target: Protein kinase C alpha type (Homo sapiens) (UniProt P17252); test: Inhibition of PKC alpha
Outline: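 Competition with [20-³H]phorbol 12,13-dibutyrate binding to PKC alpha. Full dose–response curves of binding inhibition were determined.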

Micrococcus luteus [13] = test: Antimicrobial activity against Micrococcus luteus; 0.5-2; type: functional
[14] = Effect on tubulin assembly was determined; type: functional
Outline: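 Tubulin assembly tested in vitro, top concentration […].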

Row | Structure (SMILES) | EC50 (NCI-H460) [µg/mL] | inhibition [1] [%] | EC50 (MCF7) [µg/mL] | Activity [3] | EC50 (DU-145) [µg/mL] | Activity (Enterococcus faecalis) | EC50 (SF-268) [µg/mL] | EC50 (P388) [µg/mL] | Activity (Cryptococcus neoformans) | Activity (Enterobacter cloacae) | Activity (Escherichia coli) | Activity (Neisseria gonorrhoeae [5]) [µg/mL] | inhibition [6] [%] | EC50 (KM-20L2) [µg/mL] | EC50 (BXPC-3) [µg/mL] | Activity (Staphylococcus aureus) | Activity (Candida albicans) | Activity (Streptococcus pneumoniae [9]) | other results
1 | COc1ccc(CN2C=Cc3cc(OC)c(OC)c4nccc2c34)cc1.Cl | 5.1 | < 6 | 8 | inactive | 3.1 | inactive | 8.2 | 2.19 | inactive | inactive | inactive | 64 | 9.2 | 3.9 | 4.2 | inactive | inactive |  | Activity (Micrococcus luteus [2]): 64 µg/mL; Activity (Streptococcus pneumoniae [4]): 64 µg/mL
2 | COc1cc2c3c(cc[n+](C)c3c1OC)N(C)C=C2.[I-] | > 10 | < 6 | 4.9 |  | 3.5 |  | 0.69 | 3.89 |  |  |  |  |  | 6.1 | 7.1 |  |  |  | 
3 | COc1ccc(C[n+]2ccc3c4c(cc(OC)c(OC)c42)C=CN3Cc2cc(OC)c(OC)c(OC)c2)cc1O.[Br-] | > 10 | 43.2 | > 10 | inactive | > 10 | inactive | > 10 | > 10 | inactive | inactive | inactive |  | 16 | > 10 | > 10 | inactive | inactive | inactive | Activity (Neisseria gonorrhoeae [7]): inactive; Activity (Micrococcus luteus [8]): 16 µg/mL
4 | COc1cc(CN2C=Cc3cc(OC)c(OC)c4nccc2c34)cc(OC)c1OC.Cl | > 10 | < 6 | > 10 | inactive | > 10 | inactive | > 10 | 4.64 | inactive | inactive | inactive | 64 |  | 3.4 | > 10 | inactive | inactive | inactive | Activity (Micrococcus luteus [10]): inactive
5 | COc1cc2c3c(ccnc3c1OC)N(C)C=C2 | > 10 | < 6 | > 10 |  | > 10 |  | > 10 | > 10 |  |  |  |  |  | > 10 | > 10 |  |  |  | 
6 | COc1cc2c3c(cc[n+](Cc4ccccc4)c3c1OC)N(Cc1ccccc1)C=C2.[Cl-] | 0.26 | 71.1 | 0.27 | inactive | 0.036 | 32 µg/mL | 0.064 | 0.234 | inactive | inactive | 8 µg/mL |  | 11.8 | 0.055 | 0.061 | inactive | inactive | 32 µg/mL | Activity (Neisseria gonorrhoeae [7]): 0.25 µg/mL; inhibition at 6.25 µg/mL [11]: 98%; ID50 [12]: 20.8 µM; Activity (Micrococcus luteus [13]): 2 µg/mL
7 | COc1cc2ccnc3c2c(c1O)N(C)C=C3 [ISOAAPTAMINE] |  |  |  |  |  |  |  |  |  |  |  |  |  |  |  |  |  |  | IC50 [14]: 31 µM
8 | COc1cc2c3c(ccnc3c1OC)N(Cc1ccccc1)C=C2.Cl | 4.9 | < 6 | > 10 | inactive | 4.4 | inactive | > 10 | 1.64 | inactive | inactive | inactive | 64 | 6.4 | 2.2 | 4.3 | inactive | inactive |  | Activity (Micrococcus luteus [10]): inactive; Activity (Streptococcus pneumoniae [4]): 64 µg/mL
